Experimental data as given in ChEMBL document CHEMBL1156788, “A 1,8-naphthyridone derivative targets the HIV-1 Tat-mediated transcription and potently inhibits the HIV-1 replication” (J Med Chem, 2010).
In brackets after ≈: the same amount, converted by molar mass. Activity calls are given as the source filed them.

How the values were obtained:
[1] = tested on: Human immunodeficiency virus 1; assay: Antiviral activity against HIV1 in human U1 cells assessed as inhibition of PMA-stimulated viral expression measured by p24 production; assay type: functional, organism-based; settings: Human immunodeficiency virus 1, U1
Outline: (§1)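 Latently infected OM-10.1 and U1 cells at 5 × 10^5 cells/mL preincubated 2 h with or without compound, then stimulated with TNF-α 1 ng/mL or PMA 0.02 μM. After 2 days at 37 °C, p24 in supernatant measured by ELISA; viability assessed in parallel by MTT. EC50 = 50% reduction of p24; mean ± SD of ≥3 experiments.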

[2] = tested on: Human immunodeficiency virus 1; assay: Antiviral activity against HIV1 in human U1 cells assessed as inhibition of TNF-alpha-stimulated viral expression measured by p24 production; assay type: functional, organism-based; settings: Human immunodeficiency virus 1, U1; outline: as §1
[3] = tested on: Human immunodeficiency virus 1; assay: Antiviral activity against HIV1 3B mutant in human MT4 cells assessed as protection against virus-induced cytopathogenicity after 60 passage resistance selection by MTT assay; assay type: functional, organism-based; settings: Human immunodeficiency virus 1, 3B
Outline: (§2)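 Virus added at 100-300 CCID50 to MT-4 cells (6 × 10⁵ cells/mL) together with serial 5-fold compound dilutions, triplicate wells. Viability read by MTT after 5 days at 540 and 690 nm, using the median OD of three wells. EC50 is the concentration giving 50% protection from virus-induced cytopathic effect. Mean ± SD of at least two experiments.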

[4] = Selectivity index, ratio of CC50 for human MT4 cells to EC50 for HIV1 3B mutant; assay type: toxicity, cell-based; settings: read-out: Ratio CC50/EC50
Outline: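 SI = CC50 in mock-infected MT-4 cells (MTT, 5 days) divided by EC50 against the selected mutant in the MT-4 MTT cytopathicity assay.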

[5] = Selectivity index, ratio of CC50 for human Jurkat cells to EC50 for HIV1; assay type: toxicity, cell-based; settings: read-out: Ratio CC50/EC50
[6] = Cytotoxicity against human HuT78 by MTT assay; assay type: cell-based; settings: HuT78 cells
Outline: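 Chronically infected HuT-78 cells; CC50 defined as the concentration reducing cell viability by 50%, measured by the MTT method. Mean ± SD of at least three separate experiments.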

[7] = Cytotoxicity against TNF-alpha-stimulated human OM10.1 cells by MTT assay; assay type: cell-based; outline: as §1
[8] = Cytotoxicity against TNF-alpha-stimulated human U1 cells by MTT assay; assay type: cell-based; outline: as §1
[9] = tested on: Human immunodeficiency virus 1; assay: Antiviral activity against HIV1 in human PBMC assessed as inhibition of p24 protein production by MTT assay; assay type: functional, organism-based; settings: in the assay text read “by ELISA” for “by MTT assay”
Outline: (§3)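 PBMCs from healthy donors isolated by density centrifugation and stimulated 3 days with PHA. Blasts washed, plated at 2 × 10^5 per well with serial compound dilutions and infected with HIV at 1000 CCID50/mL. Medium and compound refreshed at day 4; p24 in supernatant measured by ELISA at day 7. EC50 = 50% inhibition of p24; SI = CC50/EC50.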

[10] = tested on: Human immunodeficiency virus 1; assay: Antiviral activity against HIV1 in human HeLa cells assessed as inhibition of Tat-mediated transcription after 24 hrs by LTR-driven luciferase reporter assay; assay type: functional, organism-based
Outline: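 HeLa clone carrying an HIV-1 LTR-luciferase reporter, activated with subsaturating Tat or left without Tat for basal promoter activity. Cells incubated with increasing compound concentrations; luciferase measured in cell lysates 24 h after treatment. Controls were DMSO vehicle, untreated cells and flavopiridol at 10 μM.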

[11] = Selectivity index, ratio of CC50 for human MT4 cells to EC50 for HIV1 3B; assay type: toxicity, cell-based; settings: read-out: Ratio CC50/EC50
Outline: (§4)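 MT-4 cells at 6 × 10^5 cells/mL, mock- or virus-infected with HIV-1 IIIB or HIV-2 ROD at 100-300 CCID50, with serial 5-fold compound dilutions in triplicate. After 5 days, viability read by MTT at 540 and 690 nm, using the median OD of three wells. EC50 = 50% protection from viral cytopathic effect; CC50 = 50% reduction of OD540 in mock-infected cells. SI = CC50/EC50; mean ± SD of ≥2 experiments.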

[12] = Selectivity index, ratio of CC50 for human MT4 cells to EC50 for HIV1 3B mutant after 60 passage resistance selection by MTT assay; assay type: toxicity, cell-based; settings: read-out: Ratio CC50/EC50
[13] = tested on: Human immunodeficiency virus 1; assay: Antiviral activity against HIV1 3B in human MT4 cells assessed as inhibition of p24 protein production measured delay in infection up to 10 hrs by time-of addition experiment; assay type: functional, organism-based
Outline: (§5)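 Time-of-addition assay. MT-4 cells infected with HIV-1 IIIB at moi 0.5 to synchronize replication. Compounds added at various times from 0 to 25 h post-infection; p24 antigen in supernatant measured by ELISA at 31 h p.i. Reference drugs AZT and ritonavir were given at 100× their MT-4/MTT IC50.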

[14] = tested on: Human immunodeficiency virus 1; assay: Antiviral activity against HIV1 in human OM10.1 cells assessed as inhibition of TNF-alpha-stimulated viral expression measured by p24 production; assay type: functional, organism-based; outline: as §1
[15] = tested on: Human immunodeficiency virus 1; assay: Antiviral activity against HIV1 3B in human MT4 cells assessed as protection against virus-induced cytopathogenicity by MTT assay; assay type: functional, organism-based; settings: Human immunodeficiency virus 1, 3B; outline: as §4
[16] = Selectivity index, ratio of CC50 for PMA-stimulated human OM10.1 cells to EC50 for HIV1; assay type: toxicity; settings: read-out: Ratio CC50/EC50
Outline: (§6)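 OM-10.1 or U1 cells at 5 × 10⁵ cells/mL were preincubated with compound for 2 h, then stimulated with TNF-α 1 ng/mL or PMA 0.02 μM. After 2 days at 37 °C, supernatant p24 was measured by ELISA for EC50, and parallel cultures were read by MTT for CC50. SI = CC50/EC50. Mean ± SD of at least three experiments.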

[17] = tested on: Human immunodeficiency virus 1; assay: Antiviral activity against HIV1 3B in human […] cells assessed as inhibition of p24 production; assay type: functional, organism-based; settings: Human immunodeficiency virus 1, 3B
Outline: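 Chronically infected HuT-78 cells washed with PBS and pelleted three times, then 200000 cells per 1 mL seeded with test compound at set concentrations. Grown 44 h; supernatant p24 measured by ELISA. EC50 = 50% reduction of p24 production; mean ± SD of at least three separate experiments. Nevirapine and ritonavir included as controls.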

[18] = Selectivity index, ratio of CC50 for human MT4 cells to EC50 for HIV2 ROD; assay type: toxicity, cell-based; settings: read-out: Ratio CC50/EC50; outline: as §4
[19] = Selectivity index, ratio of CC50 for TNF-alpha-stimulated human U1 cells to EC50 for HIV1; assay type: toxicity, cell-based; settings: read-out: Ratio CC50/EC50; outline: as §6
[20] = Cytotoxicity against human PBMC by MTT assay; assay type: cell-based; settings: in the assay text read “trypan blue exclusion method” for “MTT assay”
Outline: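 Cytotoxicity in PHA-stimulated PBMCs read by trypan blue exclusion; CC50 = concentration reducing viability of mock-infected cells by 50%. Mean ± SD of at least two experiments.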

[21] = tested on: Human immunodeficiency virus 1; assay: Antiviral activity against HIV1 3B mutant in human MT4 cells assessed as protection against virus-induced cytopathogenicity by MTT assay; assay type: functional, organism-based; settings: Human immunodeficiency virus 1, 3B; outline: as §2
[22] = tested on: Human immunodeficiency virus 1; assay: Antiviral activity against HIV1 in human OM10.1 cells assessed as inhibition of PMA-stimulated viral expression measured by p24 production; assay type: functional, organism-based; outline: as §1
[23] = Cytotoxicity against PMA-stimulated human U1 cells by MTT assay; assay type: cell-based; outline: as §1
[24] = tested on: Human immunodeficiency virus 1; assay: Antiviral activity against HIV1 in human Jurkat cells assessed as inhibition of GFP expression by flow cytometry; settings: Human immunodeficiency virus 1, Jurkat
[25] = tested on: Human immunodeficiency virus 2; assay: Antiviral activity against HIV2 ROD in human MT4 cells assessed as protection against virus-induced cytopathogenicity by MTT assay; assay type: functional, organism-based; settings: Human immunodeficiency virus 2, ISOLATE ROD; outline: as §4
[26] = Selectivity index, ratio of CC50 for human PBMC to EC50 for HIV1; outline: as §3
[27] = tested on: Human immunodeficiency virus 1; assay: Antiviral activity against HIV1 3B in human MT4 cells assessed as inhibition of p24 protein production measured delay in infection up to 18 hrs by time-of addition experiment; assay type: functional, organism-based; settings: in the assay text read “up to 10 hrs” for “up to 18 hrs”; outline: as §5
[28] = Selectivity index, ratio of CC50 for PMA-stimulated human U1 cells to EC50 for HIV1; assay type: toxicity, cell-based; settings: read-out: Ratio CC50/EC50; outline: as §6
[29] = Cytotoxicity against PMA-stimulated human OM10.1 cells by MTT assay; assay type: cell-based; outline: as §1
[30] = Cytotoxicity against human Jurkat cells by MTT assay; assay type: cell-based
[31] = tested on: Human immunodeficiency virus 1; assay: Antiviral activity against HIV1 3B in human MT4 cells assessed as inhibition of p24 protein production measured delay in infection up to 5 hrs by time-of addition experiment; assay type: functional, organism-based; settings: in the assay text read “up to 10 hrs” for “up to 5 hrs”; outline: as §5
C8166T = assay: Antiviral activity against integrase deficient Simian virus 40/HIV-1 chimera (n/N.Tag.oriT) virus in human C8166T cells assessed as inhibition of viral replication; assay type: functional, cell-based
Outline: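 C8166 T-cells were infected with HIV-1 NL4.3 or N/N.Tag.oriT and exposed to a range of compound concentrations. p24 in the supernatant was measured relative to untreated controls (100%). Toxicity was read in parallel by MTT.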

[32] = Cytotoxicity against human MT4 cells by MTT assay; assay type: cell-based; outline: as §4
[33] = Selectivity index, ratio of CC50 for TNF-alpha-stimulated human OM10.1 cells to EC50 for HIV1; assay type: toxicity; settings: read-out: Ratio CC50/EC50; outline: as §6

Cn1cc(C(=O)O)c(=O)c2ccc(N3CCN(c4nc5ccccc5s4)CC3)nc21
EC50 [1]: 0.002 mg/L (≈ 0.00475 µM) | EC50 [2]: 0.003 mg/L (≈ 0.00712 µM) | EC50 [3]: 0.017 mg/L (≈ 0.0403 µM) | selectivity ratio [4]: 1280 | selectivity ratio [5]: 44 | CC50 [6]: > 10 mg/L | CC50 [7]: 1.27 mg/L (≈ 3.01 µM) | CC50 [8]: 0.99 mg/L (≈ 2.35 µM) | EC50 [9]: 0.6 mg/L (≈ 1.42 µM) | Activity [10]: Dose-dependent effect | selectivity ratio [11]: 457 | selectivity ratio [12]: 1420 | Activity [13]: Active | EC50 [14]: 0.003 mg/L (≈ 0.00712 µM) | EC50 [15]: 0.03 mg/L (≈ 0.0712 µM) | selectivity ratio [16]: 189 | EC50 [17]: 0.032 mg/L (≈ 0.0759 µM) | selectivity ratio [18]: 522 | selectivity ratio [19]: 330 | CC50 [20]: 10.3 mg/L (≈ 24.5 µM) | EC50 [21]: 0.019 mg/L (≈ 0.0451 µM) | EC50 [22]: 0.004 mg/L (≈ 0.00949 µM) | CC50 [23]: 2.67 mg/L (≈ 6.33 µM) | EC50 [24]: 0.34 mg/L (≈ 0.807 µM) | EC50 [25]: 0.02 mg/L (≈ 0.0475 µM) | Ratio CC50/EC50 [26]: 17 | Activity [27]: Active | selectivity ratio [28]: 1330 | CC50 [29]: 0.75 mg/L (≈ 1.78 µM) | CC50 [30]: 15.1 mg/L (≈ 35.9 µM) | Activity [31]: Active | Activity (C8166T): Active | CC50 [32]: 12.1 mg/L (≈ 28.6 µM) | selectivity ratio [33]: 422

Cn1cc(C(=O)O)c(=O)c2ccc(N3CCN(c4ccccn4)CC3)nc21
selectivity ratio [11]: 16 | EC50 [15]: 0.62 mg/L (≈ 1.7 µM) | selectivity ratio [18]: 18 | EC50 [25]: 0.55 mg/L (≈ 1.51 µM) | CC50 [32]: 9.93 mg/L (≈ 27.2 µM)

Cn1cc(C(=O)O)c(=O)c2ccc(N3CCN(c4cccc(C(F)(F)F)c4)CC3)nc21
selectivity ratio [11]: < 1 | EC50 [15]: > 0.41 mg/L | selectivity ratio [18]: < 1 | EC50 [25]: > 0.41 mg/L | CC50 [32]: 0.41 mg/L (≈ 0.948 µM)

Cn1cc(C(=O)O)c(=O)c2ccc(N3CCN(c4nccs4)CC3)nc21
selectivity ratio [11]: > 40 | EC50 [15]: 3.15 mg/L (≈ 8.48 µM) | selectivity ratio [18]: > 136 | EC50 [25]: 0.922 mg/L (≈ 2.48 µM) | CC50 [32]: > 125 mg/L
